Key:
[1] = tested on: Chrysosporium keratinophilum; test: Antimicrobial activity against Chrysosporium keratinophilum at 100 ug/mL after 72 hrs by well plate method; format: functional; details: read-out: IZ
How it was run: (§1)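 Antifungal well-plate assay on Sabouraud dextrose agar using a 72 h old broth culture of the fungal strain. Wells were filled with compound dissolved in DMSO (100 or 50), and the zone of inhibition around each well was measured. […] served as reference.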

Escherichia coli [2] = test: Antimicrobial activity against Escherichia coli at 50 ug/mL after 24 hrs by well plate method; format: functional; details: read-out: IZ
How it was run: (§2)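 Agar well diffusion in nutrient agar. About 1 cm³ of a 24 h broth culture was placed in sterile dishes, and molten agar at 45 °C was poured over it and set. 6 mm wells were bored and filled with compound in DMSO (100 or 50). Plates were incubated 24 h at 37 °C, and the inhibition zone was read in mm. Duplicate runs, with standard deviation; amoxicillin as reference.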

Staphylococcus aureus [3] = test: Antimicrobial activity against Staphylococcus aureus at 100 ug/mL after 24 hrs by well plate method; format: functional; details: read-out: IZ; how it was run: as §2
[4] = tested on: Chrysosporium keratinophilum; test: Antimicrobial activity against Chrysosporium keratinophilum at 50 ug/mL after 72 hrs by well plate method; format: functional; details: read-out: IZ; how it was run: as §1
Candida albicans [5] = test: Antimicrobial activity against Candida albicans at 100 ug/mL after 72 hrs by well plate method; format: functional; details: read-out: IZ; how it was run: as §1
Candida albicans [6] = test: Antimicrobial activity against Candida albicans at 50 ug/mL after 72 hrs by well plate method; format: functional; details: read-out: IZ; how it was run: as §1
Nannizzia gypsea [7] = test: Antimicrobial activity against Microsporum gypseum at 100 ug/mL after 72 hrs by well plate method; format: functional; details: read-out: IZ; how it was run: as §1
Nannizzia gypsea [8] = test: Antimicrobial activity against Microsporum gypseum at 50 ug/mL after 72 hrs by well plate method; format: functional; details: read-out: IZ; how it was run: as §1
Aspergillus flavus [9] = test: Antimicrobial activity against Aspergillus flavus at 100 ug/mL after 72 hrs by well plate method; format: functional; details: read-out: IZ
Aspergillus flavus [10] = test: Antimicrobial activity against Aspergillus flavus at 50 ug/mL after 72 hrs by well plate method; format: functional; details: read-out: IZ
Staphylococcus aureus [11] = test: Antimicrobial activity against Staphylococcus aureus at 50 ug/mL after 24 hrs by well plate method; format: functional; details: read-out: IZ; how it was run: as §2
Bacillus subtilis [12] = test: Antimicrobial activity against Bacillus subtilis at 100 ug/mL after 24 hrs by well plate method; format: functional; details: read-out: IZ; how it was run: as §2
Bacillus subtilis [13] = test: Antimicrobial activity against Bacillus subtilis at 50 ug/mL after 24 hrs by well plate method; format: functional; details: read-out: IZ; how it was run: as §2
Salmonella typhi [14] = test: Antimicrobial activity against Salmonella typhi at 50 ug/mL after 24 hrs by well plate method; format: functional, Salmonella enterica subsp. enterica serovar Typhi; details: Salmonella enterica, read-out: IZ
How it was run: (§3)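 Agar well diffusion in nutrient agar: about 1 cm³ of a 24 h broth culture placed in a sterile dish, molten agar at 45 °C poured over it and allowed to set. 6 mm holes cut with a sterile cork borer and filled with compound solution in DMSO. Incubated 24 h at 37 °C; inhibition zone diameter read in mm. Run in duplicate, standard deviation calculated.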

Salmonella typhi [15] = test: Antimicrobial activity against Salmonella typhi at 100 ug/mL after 24 hrs by well plate method; format: functional, Salmonella enterica subsp. enterica serovar Typhi; details: Salmonella enterica, read-out: IZ; how it was run: as §3
Escherichia coli [16] = test: Antimicrobial activity against Escherichia coli at 100 ug/mL after 24 hrs by well plate method; format: functional; details: read-out: IZ; how it was run: as §2

SMILES: O=c1c2ccccc2c(Cc2nnc(C3CC3)o2)nn1Cc1ccc(Cl)nc1
- zone of inhibition at 100 µg/mL [1]: 2.5 mm
- zone of inhibition at 50 µg/mL (Escherichia coli [2]): 7 mm
- zone of inhibition at 100 µg/mL (Staphylococcus aureus [3]): 4.5 mm
- zone of inhibition at 50 µg/mL [4]: 0.5 mm
- zone of inhibition at 100 µg/mL (Candida albicans [5]): 8.5 mm
- zone of inhibition at 50 µg/mL (Candida albicans [6]): 5.5 mm
- zone of inhibition at 100 µg/mL (Nannizzia gypsea [7]): 7.5 mm
- zone of inhibition at 50 µg/mL (Nannizzia gypsea [8]): 4.5 mm
- zone of inhibition at 100 µg/mL (Aspergillus flavus [9]): 5 mm
- zone of inhibition at 50 µg/mL (Aspergillus flavus [10]): 2.5 mm
- zone of inhibition at 50 µg/mL (Staphylococcus aureus [11]): 1 mm
- zone of inhibition at 100 µg/mL (Bacillus subtilis [12]): 6.5 mm
- zone of inhibition at 50 µg/mL (Bacillus subtilis [13]): 4 mm
- zone of inhibition at 50 µg/mL (Salmonella typhi [14]): 3 mm
- zone of inhibition at 100 µg/mL (Salmonella typhi [15]): 6 mm
- zone of inhibition at 100 µg/mL (Escherichia coli [16]): 11.5 mm

SMILES: O=c1c2ccccc2c(Cc2nnc(-c3ccc(Cl)cc3)o2)nn1Cc1ccc(Cl)nc1
- zone of inhibition at 100 µg/mL [1]: 3 mm
- zone of inhibition at 50 µg/mL (Escherichia coli [2]): 5 mm
- zone of inhibition at 100 µg/mL (Staphylococcus aureus [3]): 4.5 mm
- zone of inhibition at 50 µg/mL [4]: 1 mm
- zone of inhibition at 100 µg/mL (Candida albicans [5]): 5.5 mm
- zone of inhibition at 50 µg/mL (Candida albicans [6]): 3 mm
- zone of inhibition at 100 µg/mL (Nannizzia gypsea [7]): 4 mm
- zone of inhibition at 50 µg/mL (Nannizzia gypsea [8]): 1 mm
- zone of inhibition at 100 µg/mL (Aspergillus flavus [9]): 5 mm
- zone of inhibition at 50 µg/mL (Aspergillus flavus [10]): 2.5 mm
- zone of inhibition at 50 µg/mL (Staphylococcus aureus [11]): 1 mm
- zone of inhibition at 100 µg/mL (Bacillus subtilis [12]): 7 mm
- zone of inhibition at 50 µg/mL (Bacillus subtilis [13]): 3.5 mm
- zone of inhibition at 50 µg/mL (Salmonella typhi [14]): 4 mm
- zone of inhibition at 100 µg/mL (Salmonella typhi [15]): 7.5 mm
- zone of inhibition at 100 µg/mL (Escherichia coli [16]): 8 mm

SMILES: O=c1c2ccccc2c(Cc2nnc(C(F)(F)F)o2)nn1Cc1cnc(Cl)s1
- zone of inhibition at 100 µg/mL [1]: 5.5 mm
- zone of inhibition at 50 µg/mL (Escherichia coli [2]): 3 mm
- zone of inhibition at 100 µg/mL (Staphylococcus aureus [3]): 7 mm
- zone of inhibition at 50 µg/mL [4]: 2 mm
- zone of inhibition at 100 µg/mL (Candida albicans [5]): 3.5 mm
- zone of inhibition at 50 µg/mL (Candida albicans [6]): 0.5 mm
- zone of inhibition at 100 µg/mL (Nannizzia gypsea [7]): 5.5 mm
- zone of inhibition at 50 µg/mL (Nannizzia gypsea [8]): 3 mm
- zone of inhibition at 100 µg/mL (Aspergillus flavus [9]): 4.5 mm
- zone of inhibition at 50 µg/mL (Aspergillus flavus [10]): 1.5 mm
- zone of inhibition at 50 µg/mL (Staphylococcus aureus [11]): 4 mm
- zone of inhibition at 100 µg/mL (Bacillus subtilis [12]): 5 mm
- zone of inhibition at 50 µg/mL (Bacillus subtilis [13]): 3 mm
- zone of inhibition at 50 µg/mL (Salmonella typhi [14]): 3 mm
- zone of inhibition at 100 µg/mL (Salmonella typhi [15]): 5.5 mm
- zone of inhibition at 100 µg/mL (Escherichia coli [16]): 6.5 mm

SMILES: O=c1c2ccccc2c(Cc2nnc(-c3ccc(Cl)cc3)o2)nn1CCN1CCOCC1
- zone of inhibition at 100 µg/mL [1]: 1.5 mm
- zone of inhibition at 50 µg/mL (Escherichia coli [2]): 3 mm
- zone of inhibition at 100 µg/mL (Staphylococcus aureus [3]): 8 mm
- zone of inhibition at 50 µg/mL [4]: 0 mm
- zone of inhibition at 100 µg/mL (Candida albicans [5]): 3.5 mm
- zone of inhibition at 50 µg/mL (Candida albicans [6]): 1 mm
- zone of inhibition at 100 µg/mL (Nannizzia gypsea [7]): 3 mm
- zone of inhibition at 50 µg/mL (Nannizzia gypsea [8]): 1 mm
- zone of inhibition at 100 µg/mL (Aspergillus flavus [9]): 1 mm
- zone of inhibition at 50 µg/mL (Aspergillus flavus [10]): 0 mm
- zone of inhibition at 50 µg/mL (Staphylococcus aureus [11]): 5 mm
- zone of inhibition at 100 µg/mL (Bacillus subtilis [12]): 4 mm
- zone of inhibition at 50 µg/mL (Bacillus subtilis [13]): 2 mm
- zone of inhibition at 50 µg/mL (Salmonella typhi [14]): 3 mm
- zone of inhibition at 100 µg/mL (Salmonella typhi [15]): 4.5 mm
- zone of inhibition at 100 µg/mL (Escherichia coli [16]): 7 mm

SMILES: CC1(C)S[C@@H]2[C@H](NC(=O)[C@H](N)c3ccc(O)cc3)C(=O)N2[C@H]1C(=O)O [AMOXICILLIN]
- zone of inhibition at 50 µg/mL (Escherichia coli [2]): 15 mm
- zone of inhibition at 100 µg/mL (Staphylococcus aureus [3]): 16.5 mm
- zone of inhibition at 50 µg/mL (Staphylococcus aureus [11]): 12.5 mm
- zone of inhibition at 100 µg/mL (Bacillus subtilis [12]): 14.5 mm
- zone of inhibition at 50 µg/mL (Bacillus subtilis [13]): 10.5 mm
- zone of inhibition at 50 µg/mL (Salmonella typhi [14]): 12 mm
- zone of inhibition at 100 µg/mL (Salmonella typhi [15]): 20.5 mm
- zone of inhibition at 100 µg/mL (Escherichia coli [16]): 18.5 mm

SMILES: O=c1c2ccccc2c(Cc2nnc(C3CC3)o2)nn1Cc1cnc(Cl)s1
- zone of inhibition at 100 µg/mL [1]: 3.5 mm
- zone of inhibition at 50 µg/mL (Escherichia coli [2]): 9 mm
- zone of inhibition at 100 µg/mL (Staphylococcus aureus [3]): 4.5 mm
- zone of inhibition at 50 µg/mL [4]: 0.5 mm
- zone of inhibition at 100 µg/mL (Candida albicans [5]): 5.5 mm
- zone of inhibition at 50 µg/mL (Candida albicans [6]): 3.5 mm
- zone of inhibition at 100 µg/mL (Nannizzia gypsea [7]): 7 mm
- zone of inhibition at 50 µg/mL (Nannizzia gypsea [8]): 4.5 mm
- zone of inhibition at 100 µg/mL (Aspergillus flavus [9]): 6 mm
- zone of inhibition at 50 µg/mL (Aspergillus flavus [10]): 3.5 mm
- zone of inhibition at 50 µg/mL (Staphylococcus aureus [11]): 2 mm
- zone of inhibition at 100 µg/mL (Bacillus subtilis [12]): 5.5 mm
- zone of inhibition at 50 µg/mL (Bacillus subtilis [13]): 2 mm
- zone of inhibition at 50 µg/mL (Salmonella typhi [14]): 4 mm
- zone of inhibition at 100 µg/mL (Salmonella typhi [15]): 7.5 mm
- zone of inhibition at 100 µg/mL (Escherichia coli [16]): 11.5 mm

SMILES: Cc1ncc([N+](=O)[O-])n1CCO [METRONIDAZOLE]
- zone of inhibition at 100 µg/mL [1]: 14 mm
- zone of inhibition at 50 µg/mL [4]: 11 mm
- zone of inhibition at 100 µg/mL (Candida albicans [5]): 19.5 mm
- zone of inhibition at 50 µg/mL (Candida albicans [6]): 15 mm
- zone of inhibition at 100 µg/mL (Nannizzia gypsea [7]): 17 mm
- zone of inhibition at 50 µg/mL (Nannizzia gypsea [8]): 14 mm
- zone of inhibition at 100 µg/mL (Aspergillus flavus [9]): 17.5 mm
- zone of inhibition at 50 µg/mL (Aspergillus flavus [10]): 13.5 mm
